The species entered for test [1] is Canis familiaris. Nature of the test: Effective concentration for the agonist in the isolated blood vessel using in vitro saphenous vein. The format is functional. The following applies: Canis lupus familiaris. The method in brief: (§1)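 Vessel segments from mongrel dogs (15–25 kg) anesthetized with pentobarbital (30 mg/kg iv), mounted for isometric tension in physiological saline. Equilibrated 90 min with bath changes every 30 min, rauwolscine (10^-7 M) present throughout. Primed with KCl (100 mM), then phenylephrine (1 µM). Agonist concentration–response curves run at half-log steps, giving EC50 (µM) and Emax as % of phenylephrine maximum; mean ±SD.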

Test [2] is filed under the species Canis familiaris. Nature of the test: Maximal contractile response obtained with the agonist (expressed as a percentage of the maximal contraction to phenylephrine in the dog femoral artery). The format is functional, Canis lupus familiaris. In a few lines: as §1
For test [3], the species on record is Canis familiaris. Put plainly: Effective concentration for the agonist in the isolated blood vessel using in vitro femoral artery. The format is functional. The note with it: Canis lupus familiaris. In a few lines: as §1
For test [4], the species on record is Canis familiaris. Put plainly: Maximal contractile response obtained with the agonist (expressed as a percentage of the maximal contraction to phenylephrine in the dog saphenous vein). The format is functional, Canis lupus familiaris. In a few lines: as §1
A short description of test [5]: Ratio of C20 obtained in the absence or presence of [C20 (1 mg of yohimbine.) / C20 (control)]. The format is functional. The method in brief: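 Pithed rat arterial pressure assay with tertatolol (100 mg/kg) pretreatment, then yohimbine (1 mg/kg) 10 min later. Cumulative iv agonist doses given at 20 s intervals after a further 10 min, C20 (+20 mmHg dose) obtained. Ratio expressed as C20(yohimbine)/C20(control); 3–6 determinations.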

Test [6] has as its target T1, Adrenergic receptor alpha (Rattus norvegicus) (UniProt P15823+P23944+P43140+P22086+P19328+P22909). Put plainly: Alpha adrenergic activity was evaluated as maximal pressure response caused by agonist, expressed in mmHg (the maximum obtained with phenylephrine is 150 mmHg). The test is classed as functional.
Test [7] is described as follows: Ratio of C20 obtained in the absence or presence of [C20 ( 0.1 mg of prazosin ) / C20 (control)]. The format is functional. The method in brief:
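Pithed rats pretreated with tertatolol (100 mg/kg), then 10 min later with prazosin (100 µg/kg). Cumulative iv agonist doses given another 10 min later at 20 s intervals. Arterial pressure recorded, C20 (dose giving +20 mmHg) determined. Ratio calculated as C20(prazosin)/C20(control); 3–6 determinations.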

Test [8] addresses T1, Adrenergic receptor alpha (Rattus norvegicus). Put plainly: Alpha adrenergic activity was evaluated as concentration (iv) which increases the arterial pressure by 20 mmHg in the pithed rat. The test is classed as functional, organism-based. The following applies: Artery.

Experimental findings from ChEMBL document CHEMBL1128460, “Design, synthesis, and structure-activity relationships of a new series of alpha-adrenergic agonists: spiro[(1,3-diazacyclopent-1-ene)-5,2'-(1',2',3',4'- tetrahydronaphthalene)]” (J Med Chem, 1995) are described below.

By EC50 is commonly meant the concentration giving half of the maximal effect.

`NC1=NC2(CCc3ccccc3C2)CN1` (stereo unspecified): the concentration giving a half-maximal response (EC50) in test [1] is 52 µM; in test [3], 50 µM. Also, the Emax in test [2] was found to be 2; in test [4], 36. Moreover, the results for the Ratio in test [5] and in test [7] were 26 and 2.5, respectively. The molecule further gave a Max in test [6] of 53 mmHg. This molecule registered a C20 in test [8] of 57 µg/kg.

As for `Fc1cc(F)c2c(c1)CC1(CC2)CN=CN1` (stereo unspecified), in test [1], a half-maximal response (EC50) required 6.3 µM. The Emax in test [2] worked out at 0; in test [4], 35. In addition, the figures for the Ratio in test [5] and in test [7] were 5.7 and 2.4, respectively. In addition, in test [6], the Max stood at 84 mmHg. Further, the C20 in test [8] was 31 µg/kg.

For `COc1ccc(Cl)c2c1CCC1(CN=CN1)C2` (stereo unspecified), the 50% effective concentration (EC50) in test [1] was 0.027 µM; in test [3], 0.27 µM. The Emax in test [2] was 102; in test [4], 106.

`Oc1cccc2c1CC1(CC2)CN=CN1` (stereo unspecified): the 50% effective concentration (EC50) in test [1] stood at 10 µM; in test [3], 39 µM. Further, the Emax was 22 in test [2] and 66 in test [4]. The results for the Ratio in test [5] and in test [7] were 12 and 0.9, respectively. In addition, the Max in test [6] amounted to 119 mmHg. For the same molecule, the C20 in test [8] stood at 4.3 µg/kg.

On to `Clc1cccc2c1CCC1(CN=CN1)C2` (stereo unspecified), for which the Ratio in test [5] was determined as 2.8; in test [7] it was 1.3. This molecule came in with a Max in test [6] of 125 mmHg. For the same molecule, the C20 in test [8] turned out to be 7 µg/kg.

On to `C1=NC2(CCc3ccccc3C2)CO1` (stereo unspecified), for which the Emax in test [2] and in test [4] was 0 throughout. In test [6], this molecule had a Max of 38 mmHg. In test [8], this molecule returned a C20 above 10000 µg/kg.

For `COc1ccc2c(c1OC)CCC1(CN=CN1)C2` (stereo unspecified), the EC50 turned out to be 52 µM in test [1] and 50 µM in test [3]. Further, the figures for the Emax in test [2] and in test [4] were 21 and 67, respectively. For the same molecule, the values for the Ratio in test [5] and in test [7] were 2.4 and 2.9, respectively. In test [6], this molecule came in with a Max of 107 mmHg. This molecule also registered a C20 in test [8] of 142 µg/kg.

Regarding `CCOc1ccc(OC)c2c1CCC1(CN=CN1)C2` (stereo unspecified), the values for the EC50 in test [1] and in test [3] were 0.8 µM and 0.08 µM, respectively. Further, the Emax in test [2] was determined as 85; in test [4], 98. The Ratio in test [5] was found to be 4.8; in test [7], 21.5. Also, in test [6], the Max is 147 mmHg. Further, the C20 in test [8] was 0.06 µg/kg.

In test [6], `COc1cc2c(cc1OC)CC1(CC2)CN=CN1` (stereo unspecified) showed a Max of 129 mmHg. In test [7], the Ratio worked out at 1.8. Besides, the C20 in test [8] stood at 98 µg/kg.

`CC(C)Oc1ccc2c(c1)CCC1(CN=CN1)C2` (stereo unspecified): it took 3.9 µM to reach a half-maximal effect in test [1] (EC50). The Emax in test [2] is 0; in test [4], 15. Also, the values for the Ratio in test [5] and in test [7] were 66 and 11, respectively. The Max in test [6] was 62 mmHg. For the same molecule, the C20 in test [8] worked out at 74 µg/kg.

`CN1C=NC2(CCc3ccccc3C2)C1` (stereo unspecified) returned an EC50 in test [1] of 25 µM. Moreover, the Emax in test [2] stood at 0; in test [4], 31. For the same molecule, the results for the Ratio in test [5] and in test [7] were 2.5 and 2.1, respectively. In addition, the Max in test [6] amounted to 77 mmHg. The C20 in test [8] was 150 µg/kg.

On to `NC1=NC2(CCc3ccccc3C2)CO1` (stereo unspecified), for which the EC50 in test [1] was found to be 2.3 µM; in test [3] it was 26 µM. Also, the Emax in test [2] is 18; in test [4], 76. The Ratio in test [5] was found to be 19.6; in test [7], 3.5. In test [6], this molecule displayed a Max of 95 mmHg. In test [8], this molecule gave a C20 of 5.2 µg/kg.

In the case of `COc1cc2c(cc1O)CCC1(CN=CN1)C2` (stereo unspecified), the EC50 was determined as 19 µM in test [1] and 1.4 µM in test [3]. Moreover, the Emax in test [2] is on record as 69; in test [4] it was 97. In addition, the Ratio was 2.8 in test [5] and 9.2 in test [7]. Moreover, in test [6], the Max was 134 mmHg. Besides, in test [8], the C20 was determined as 1.2 µg/kg.

`COc1cc2c(c(OC)c1)CCC1(CN=CN1)C2` (stereo unspecified): the EC50 in test [1] is 7.3 µM; in test [3] it was 0.7 µM. For the same molecule, the Emax in test [2] is listed as 25; in test [4], 44. Further, the Ratio in test [5] turned out to be 2.6; in test [7], 2.9. Moreover, the Max in test [6] amounted to 109 mmHg. The same molecule showed a C20 in test [8] of 7.9 µg/kg.

Regarding `Cc1ccc(C)c2c1CCC1(CN=CN1)C2` (stereo unspecified), the results for the EC50 in test [1] and in test [3] were 2.4 µM and 3 µM, respectively. For the same molecule, the figures for the Emax in test [2] and in test [4] were 67 and 84, respectively. In addition, the Ratio in test [5] was 4.8; in test [7], 2.1. In test [6], the Max is 140 mmHg. The C20 in test [8] came to 0.5 µg/kg.

With `CCOc1ccc(OCC)c2c1CCC1(CN=CN1)C2` (stereo unspecified), the half-maximal effective concentration (EC50) in test [1] worked out at 2.7 µM; in test [3] it was 0.85 µM. Besides, the Emax in test [2] is 55; in test [4] it was 68. Moreover, the Ratio was 7.7 in test [5] and 24 in test [7]. The molecule also came in with a Max in test [6] of 157 mmHg. Further, the C20 in test [8] was found to be 0.6 µg/kg.

As to `COc1ccc(SC)c2c1C[C@@H]1[C@@H](C2)OCCN1C`, the EC50 in test [1] was 0.023 µM; in test [3], 38 µM. In addition, the Emax in test [2] is 28; in test [4], 38. Moreover, the Ratio came to 2.4 in test [5] and 5.1 in test [7]. Further, the Max in test [6] stood at 123 mmHg. For the same molecule, the C20 in test [8] is 23 µg/kg.

`CC1=NC2(CCc3ccccc3C2)CN1` (stereo unspecified) displayed a concentration for a half-maximal effect (EC50) in test [1] of 400 µM. The Emax is 0 in test [2] and 23 in test [4]. Further, the values for the Ratio in test [5] and in test [7] were 5.3 and 1.8, respectively. The same molecule returned a Max in test [6] of 113 mmHg. The C20 in test [8] is 166 µg/kg.

For the molecule `Clc1cccc2c1CC1(CC2)CN=CN1` (stereo unspecified), the EC50 came out at 0.24 µM in test [1] and 1.6 µM in test [3]. For the same molecule, the values for the Emax in test [2] and in test [4] were 83 and 95, respectively. Also, the Ratio was found to be 4.7 in test [5] and 1.9 in test [7]. The molecule also returned a Max in test [6] of 133 mmHg. Also, the C20 in test [8] is 0.3 µg/kg.

Regarding `Clc1cc2c(cc1Cl)CC1(CC2)CN=CN1` (stereo unspecified), it took 44 µM to reach a half-maximal effect in test [1] (EC50). Further, the Emax stood at 0 in test [2] and 36 in test [4]. In addition, the Ratio stood at 3.1 in test [5] and 7 in test [7]. The Max in test [6] worked out at 101 mmHg. The same molecule returned a C20 in test [8] of 33 µg/kg.

Consider `Cc1ccc2c(c1)CCC1(CN=CN1)C2` (stereo unspecified), for which the EC50 in test [1] was 2.1 µM; in test [3] it was 14 µM. Further, the results for the Emax in test [2] and in test [4] were 12 and 44, respectively. In addition, the Ratio in test [5] turned out to be 6.1; in test [7], 1.3. In addition, the Max in test [6] amounted to 114 mmHg. Further, the C20 in test [8] was 5.4 µg/kg.

In test [1], `CC(C)(C)c1ccc2c(c1)CC1(CC2)CN=CN1` (stereo unspecified) showed an EC50 of 40 µM. Moreover, the values for the Emax in test [2] and in test [4] were 0 and 35, respectively. The results for the Ratio in test [5] and in test [7] were 1.6 and 1.7, respectively. Besides, the Max in test [6] is 45 mmHg. Also, the C20 in test [8] is 465 µg/kg.

`FC(F)(F)c1ccc2c(c1)CC1(CC2)CN=CN1` (stereo unspecified) had an Emax in test [4] of 7. Also, the Ratio in test [5] came out at 2.7; in test [7] it was 10. Moreover, the Max in test [6] turned out to be 55 mmHg. In test [8], this molecule yielded a C20 of 320 µg/kg.

On to `Clc1cc(Cl)c2c(c1)CCC1(CN=CN1)C2` (stereo unspecified), for which the values for the EC50 in test [1] and in test [3] were 6 µM and 8 µM, respectively. The Emax in test [2] is listed as 75; in test [4], 100. The Max in test [6] was found to be 137 mmHg. This molecule also came in with a C20 in test [8] of 4.2 µg/kg.

In test [1], `CCc1ccc2c(c1)CC1(CC2)CN=CN1` (stereo unspecified) came in with a 50% effective concentration (EC50) of 75 µM. Further, the Emax in test [2] is given as 0; in test [4], 50. For the same molecule, the Ratio was 2.6 in test [5] and 2.5 in test [7]. The same molecule yielded a Max in test [6] of 61 mmHg. In test [8], this molecule showed a C20 of 209 µg/kg.
